Our source for the Ki and Ratio values is ChEMBL document CHEMBL1135435, “Synthesis and pharmacological evaluation of 5-(4-biphenyl)-3-methyl-4-phenyl-1,2,4-triazole derivatives as a novel class of selective antagonists for the human vasopressin V(1A) receptor” (J Med Chem, 2002).

In assay [1] the target is Vasopressin V1a receptor (Homo sapiens, UniProt P37288). The experiment in a line: Binding affinity at cloned human Vasopressin V1a receptor stably expressed in CHO cells, using [3H]AVP as radioligand. Type of assay: cell-based. A digest of the protocol: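 Membranes from CHO cells stably expressing cloned human receptor; [3H]AVP (0.5-1.0 nM) with graded test concentrations in 50 mM Tris-HCl pH 7.4, 10 mM MgCl2, 0.1% BSA, 60 min at 25 °C. Stopped with ice-cold Tris buffer, rapid GF/B filtration, scintillation counting. Nonspecific binding with 1 μM unlabeled AVP.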
Vasopressin V1a receptor (Homo sapiens, UniProt P37288), sequence (P37288 whole entry): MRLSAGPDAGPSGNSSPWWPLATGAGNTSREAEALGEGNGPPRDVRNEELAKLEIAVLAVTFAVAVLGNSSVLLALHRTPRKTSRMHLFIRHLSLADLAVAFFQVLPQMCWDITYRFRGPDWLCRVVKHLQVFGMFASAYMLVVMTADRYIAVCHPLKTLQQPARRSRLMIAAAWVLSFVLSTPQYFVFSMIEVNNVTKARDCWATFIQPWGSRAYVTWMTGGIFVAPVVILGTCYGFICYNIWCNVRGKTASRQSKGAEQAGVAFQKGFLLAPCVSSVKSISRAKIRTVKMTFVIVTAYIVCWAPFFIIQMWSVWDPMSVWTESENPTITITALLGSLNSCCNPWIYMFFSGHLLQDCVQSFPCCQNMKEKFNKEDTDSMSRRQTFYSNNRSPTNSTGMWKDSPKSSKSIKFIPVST

Assay [2] deals with Vasopressin V2 receptor (Homo sapiens, UniProt P30518). The assay can be described thus: Binding affinity at cloned human Vasopressin V2 receptor stably expressed in CHO cells, using [3H]AVP as radioligand. It counts as cell-based. A digest of the protocol:
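Membranes from CHO cells stably expressing cloned human receptor; [3H]AVP (0.5-1.0 nM) with graded test concentrations in 50 mM Tris-HCl pH 7.4, 10 mM MgCl2, 0.1% BSA, 60 min at 25 °C. Stopped with ice-cold Tris buffer, rapid GF/B filtration, scintillation counting. Nonspecific binding with 1 μM unlabeled AVP. Ki = IC50/(1+[L]/Kd); Kd from Scatchard: 0.39 nM (V1A), 1.21 nM (V2).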

The nature of assay [3]: Selectivity ratio of affinity at human Vasopressin V2 receptor to that of human Vasopressin V1a receptor. A digest of the protocol: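 Ratio of hV2 Ki to hV1A Ki, each from [3H]AVP displacement on membranes of CHO cells stably expressing the cloned human receptor (60 min, 25 °C, filtration read-out; Ki via Cheng–Prusoff using Scatchard Kd).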
The target of assay [4] is Vasopressin V2 receptor (Rattus norvegicus, UniProt Q00788). The experiment in a line: Binding affinity at Vasopressin V2 receptor, performed using [3H]AVP on rat kidney. The method in brief: (§1)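 [3H]AVP binding on plasma membranes prepared from rat liver (V1A) or rat kidney (V2). Ki from four to six independent experiments in duplicate, mean ± SEM; selectivity expressed as V2/V1A Ki ratio.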
Vasopressin V2 receptor (Rattus norvegicus, UniProt Q00788), sequence (Q00788 whole entry): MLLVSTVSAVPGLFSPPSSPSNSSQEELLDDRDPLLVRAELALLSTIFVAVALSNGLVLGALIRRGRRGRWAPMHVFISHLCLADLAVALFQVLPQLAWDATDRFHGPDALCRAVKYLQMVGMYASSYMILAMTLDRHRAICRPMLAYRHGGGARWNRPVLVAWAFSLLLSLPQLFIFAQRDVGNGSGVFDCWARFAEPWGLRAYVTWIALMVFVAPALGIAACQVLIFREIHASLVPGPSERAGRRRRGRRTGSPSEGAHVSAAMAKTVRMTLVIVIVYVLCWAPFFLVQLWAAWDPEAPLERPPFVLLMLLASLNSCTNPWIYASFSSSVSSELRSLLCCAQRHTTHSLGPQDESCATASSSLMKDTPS

The target in assay [5] is Vasopressin V2 receptor (Rattus norvegicus) (UniProt Q00788). The experiment in a line: Selectivity ratio (Ki) of affinity at rat Vasopressin V2 receptor to that of rat Vasopressin V1a receptor. A digest of the protocol:
as §1

The target in assay [6] is Vasopressin V1a receptor (Rattus norvegicus, UniProt P30560). The assay can be described thus: Binding affinity at Vasopressin V1a receptor, performed using [3H]AVP on rat liver. A digest of the protocol: as §1
Vasopressin V1a receptor (Rattus norvegicus, UniProt P30560), sequence (P30560 whole entry): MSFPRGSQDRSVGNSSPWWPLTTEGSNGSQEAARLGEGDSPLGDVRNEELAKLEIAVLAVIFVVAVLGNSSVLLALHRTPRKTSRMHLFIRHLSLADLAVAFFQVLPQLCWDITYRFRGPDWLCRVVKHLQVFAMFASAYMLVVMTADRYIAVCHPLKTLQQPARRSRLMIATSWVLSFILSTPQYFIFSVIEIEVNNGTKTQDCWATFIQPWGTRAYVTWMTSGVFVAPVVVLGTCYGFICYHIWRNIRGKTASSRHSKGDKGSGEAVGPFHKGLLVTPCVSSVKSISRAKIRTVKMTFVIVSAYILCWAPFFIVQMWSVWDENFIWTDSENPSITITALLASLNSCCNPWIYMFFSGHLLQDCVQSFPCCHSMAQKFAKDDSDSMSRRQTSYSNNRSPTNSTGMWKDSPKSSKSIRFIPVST

Vasopressin V2 receptor (Rattus norvegicus), sequence (Q00788 whole entry): as the sequence (Q00788 whole entry) above
Vasopressin V2 receptor (Homo sapiens, UniProt P30518), sequence (P30518 whole entry): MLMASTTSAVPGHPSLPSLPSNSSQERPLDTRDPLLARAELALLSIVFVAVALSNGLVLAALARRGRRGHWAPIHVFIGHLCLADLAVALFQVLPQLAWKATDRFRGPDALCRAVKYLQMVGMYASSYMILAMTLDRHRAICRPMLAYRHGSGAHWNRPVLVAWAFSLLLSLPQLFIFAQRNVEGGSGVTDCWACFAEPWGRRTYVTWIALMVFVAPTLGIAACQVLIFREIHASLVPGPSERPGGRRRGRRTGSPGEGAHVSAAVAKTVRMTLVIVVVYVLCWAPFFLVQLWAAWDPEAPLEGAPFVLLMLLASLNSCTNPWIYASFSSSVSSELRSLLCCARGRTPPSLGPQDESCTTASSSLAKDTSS

In general, Ki refers to the equilibrium dissociation constant of an inhibitor or competing ligand from its target. A lower Ki goes with higher affinity. On Vasopressin V1a receptor [1], `Cc1nnc(-c2ccc(-c3ccccc3)cc2)n1-c1cccc(OCCCCCCN2CCN(C)CC2)c1` gave a Ki of 214 nM.
As for `Cc1nnc(-c2ccc(-c3ccccc3)cc2)n1-c1ccccc1OCCCCCCCN1CCN(C)CC1`, the inhibition constant Ki came out at 2470 nM at Vasopressin V2 receptor [2] and 4.5 nM at Vasopressin V1a receptor [1]. Further, in assay [3], the Ratio worked out at 550.
Take `Cc1cccc(OCc2ccc(C(=O)N3CCC(N4CCCCC4)CC3)cc2)c1-n1c(C)nnc1-c1ccc(-c2ccccc2)cc1`: the Ki was 1840 nM at Vasopressin V2 receptor [4], 1920 nM at Vasopressin V2 receptor [2], 32.4 nM on Vasopressin V1a receptor [6] and 1.01 nM on Vasopressin V1a receptor [1]. Besides, the Ratio in assay [5] came to 57; in assay [3], 1900.
In the case of `Cc1cccc(OCc2ccc(C(=O)N3CCN(C)CC3)cc2)c1-n1c(C)nnc1-c1ccc(-c2ccccc2)cc1`, the inhibitory constant (Ki) on Vasopressin V2 receptor [2] stood at 8520 nM; on Vasopressin V1a receptor [1] it was 8.09 nM. Moreover, in assay [3], the Ratio is 1100.
Turning to `Cc1nnc(-c2ccc(-c3ccccc3)cc2)n1-c1ccccc1OCCCCN1CCN(C)CC1`, the inhibition constant Ki on Vasopressin V2 receptor [2] is 10200 nM; at Vasopressin V1a receptor [1], 29.1 nM. Moreover, the Ratio in assay [3] amounted to 360.
`Cc1nnc(-c2ccc(-c3ccccc3)cc2)n1-c1ccccc1OCCCC1CCNCC1`: the figures for the Ki on Vasopressin V2 receptor [2] and on Vasopressin V1a receptor [1] were 7370 nM and 7.84 nM, respectively. Besides, the Ratio in assay [3] was 940.
`Cc1nnc(-c2ccc(-c3ccccc3)cc2)n1-c1ccccc1OCCCCCCN1CCC(N2CCCCC2)CC1`: the Ki at Vasopressin V2 receptor [4] is 1010 nM; at Vasopressin V2 receptor [2] it was 979 nM; on Vasopressin V1a receptor [6], 9.69 nM; at Vasopressin V1a receptor [1], 1.05 nM. Besides, the Ratio in assay [5] was 100; in assay [3], 930.
As for `Cc1nnc(-c2ccc(-c3ccccc3)cc2)n1-c1ccccc1OCCCCCCN1CCN(C)CC1`, the inhibition constant Ki at Vasopressin V2 receptor [4] turned out to be 1240 nM; at Vasopressin V2 receptor [2], 1780 nM; on Vasopressin V1a receptor [6], 17.3 nM; at Vasopressin V1a receptor [1] it was 1.04 nM. The Ratio in assay [5] came out at 72; in assay [3] it was 1700.
`CN(C)C1CCN(C(=O)/C=C2/c3ccccc3N(C(=O)c3ccc(NC(=O)c4ccccc4-c4ccccc4)cc3)CCC2(F)F)CC1`: the Ki is 0.77 nM at Vasopressin V2 receptor [4], 1.19 nM on Vasopressin V2 receptor [2], 0.16 nM at Vasopressin V1a receptor [6] and 0.62 nM on Vasopressin V1a receptor [1]. The Ratio in assay [5] was 4.8; in assay [3], 1.9.
`Cc1cccc(OCCCCCCN2CCN(C)CC2)c1-n1c(C)nnc1-c1ccc(-c2ccccc2)cc1`: the Ki on Vasopressin V2 receptor [4] came out at 11700 nM; on Vasopressin V2 receptor [2] it was 14400 nM; on Vasopressin V1a receptor [6], 102 nM; at Vasopressin V1a receptor [1], 1.46 nM. For the same compound, the results for the Ratio in assay [5] and in assay [3] were 110 and 9900, respectively.
`COc1ccccc1-n1c(C)nnc1-c1ccc(-c2ccccc2)cc1`: the inhibitory constant (Ki) at Vasopressin V2 receptor [2] stood at 2460 nM; at Vasopressin V1a receptor [1] it was 120 nM. The Ratio in assay [3] was determined as 21.
In the case of `CC(=O)NCCCOc1ccc(C(=O)N2CCC(N3C(=O)CCc4ccccc43)CC2)cc1`, the Ki on Vasopressin V2 receptor [4], on Vasopressin V2 receptor [2] and at Vasopressin V1a receptor [1] was above 10000 nM in each case. The Ratio in assay [5] was above 430.
In the case of `Cc1nnc(-c2ccc(-c3ccccc3)cc2)n1-c1ccccc1OCCCCCCN1CCCCC1`, the Ki turned out to be 6930 nM at Vasopressin V2 receptor [2] and 13.9 nM on Vasopressin V1a receptor [1]. In addition, in assay [3], the Ratio stood at 500.
On to `Cc1nnc(-c2ccc(-c3ccccc3)cc2)n1-c1ccccc1OCCCCCCCCCCN1CCN(C)CC1`, for which the results for the Ki on Vasopressin V2 receptor [2] and at Vasopressin V1a receptor [1] were 14300 nM and 39.4 nM, respectively. Further, the Ratio in assay [3] was 360.
For `Cc1nnc(-c2ccc(-c3ccccc3)cc2)n1-c1ccc(OCCCCCCN2CCN(C)CC2)cc1`, the Ki on Vasopressin V1a receptor [1] was above 10000 nM.
Turning to `Cc1nnc(-c2ccc(-c3ccccc3)cc2)n1-c1ccccc1OCCCCCCCCN1CCN(C)CC1`, the results for the Ki at Vasopressin V2 receptor [2] and on Vasopressin V1a receptor [1] were 8890 nM and 13.2 nM, respectively. In assay [3], the Ratio is 670.
With `Cc1nnc(-c2ccc(-c3ccccc3)cc2)n1-c1ccccc1OCCC1CCNCC1`, the Ki at Vasopressin V2 receptor [2] worked out at 8170 nM; on Vasopressin V1a receptor [1], 55.5 nM. Further, the Ratio in assay [3] came out at 150.
As to `Cc1nnc(-c2ccc(-c3ccccc3)cc2)n1-c1ccccc1OCCCN1CCN(C)CC1`, the Ki on Vasopressin V2 receptor [2] turned out to be 10200 nM; at Vasopressin V1a receptor [1], 38.3 nM. The Ratio in assay [3] came out at 270.
For `Cc1nnc(-c2ccc(-c3ccccc3)cc2)n1-c1ccccc1OCCCCCC(=O)N1CCN(C)CC1`, the Ki on Vasopressin V2 receptor [2] was 6650 nM; on Vasopressin V1a receptor [1], 9.16 nM. Besides, the Ratio in assay [3] is 730.
For `Cc1nnc(-c2ccc(-c3ccccc3)cc2)n1-c1ccccc1OCCCCC1CCNCC1`, the values for the inhibitory constant (Ki) at Vasopressin V2 receptor [2] and at Vasopressin V1a receptor [1] were 4430 nM and 2.12 nM, respectively. Further, the Ratio in assay [3] was determined as 2100.
Turning to `Cc1nnc(-c2ccc(-c3ccccc3)cc2)n1-c1ccccc1OCCCCCCn1ccnc1`, the Ki is 11100 nM at Vasopressin V2 receptor [2] and 9.06 nM at Vasopressin V1a receptor [1]. Besides, the Ratio in assay [3] worked out at 1200.
Take `COc1ccc(S(=O)(=O)N2c3ccc(Cl)cc3[C@](O)(c3ccccc3Cl)[C@@H]2C(=O)N2CCC[C@H]2C(N)=O)cc1OC` [RELCOVAPTAN]: the results for the Ki on Vasopressin V2 receptor [4] and on Vasopressin V2 receptor [2] were 285 nM and 178 nM, respectively.
Turning to `Cc1nnc(-c2ccc(-c3ccccc3)cc2)n1-c1ccccc1OCCCCCN1CCN(C)CC1`, the figures for the inhibition constant (Ki) at Vasopressin V2 receptor [2] and at Vasopressin V1a receptor [1] were 4850 nM and 4.09 nM, respectively. Moreover, the Ratio in assay [3] turned out to be 1200.
Regarding `Cc1nnc(-c2ccc(-c3ccccc3)cc2)n1-c1ccccc1OCc1ccc(C(=O)N2CCN(C)CC2)cc1`, the Ki on Vasopressin V2 receptor [4] was found to be 364 nM; on Vasopressin V2 receptor [2], 585 nM; at Vasopressin V1a receptor [6], 62.7 nM; on Vasopressin V1a receptor [1] it was 3.03 nM. Moreover, the Ratio in assay [5] was 5.8; in assay [3], 190.
